What is called AUC(0-inf) is total exposure, with the tail of the curve extrapolated. In general, Tmax refers to the time at which the peak concentration occurs. For orientation: Cmax means the maximum level reached in the sampled fluid or tissue.

These results are taken from ChEMBL document CHEMBL1275565, “Minimal effects of ritonavir and efavirenz on the pharmacokinetics of raltegravir” (Antimicrob Agents Chemother, 2008).

SMILES strings stand for the structures.

Common to all, as to assay type: ADME, organism-based
A short description of data set [1]: AUC (0 to infinity) in HIV-negative human at 400 mg, po administered as single dose. Details: dose 400 mg, time infinity, route oral. The following applies: plasma. The essentials:
(§1)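 Period 1 of two crossover studies in healthy male volunteers: single 400 mg oral raltegravir alone. Plasma sampled 0–72 h postdose and assayed by validated reverse-phase HPLC-MS/MS (LLOQ 2 ng/ml, linear to 1,000 ng/ml), converted to nM (MW 444.4). Cmax by inspection; C12h from the nominal 12 h sample; AUC0–∞ by linear/log trapezoidal plus extrapolation from the last concentration/β.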

A short description of data set [2]: Terminal half life in HIV-negative human at 400 mg, po administered as single dose followed by 4 days wash out period followed by efavirenz dosing at 600 mg, po bid for 14 days coadministered with compound at 400 mg, po on day 12. The settings on record: in vivo, in the assay text read “po qd for 14 days” for “po bid for 14 days”, read-out: beta t1/2 (converted). The essentials: (§2)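 Healthy male volunteers; plasma raltegravir measured by validated reverse-phase HPLC-MS/MS (LLOQ 2 ng/ml, linear 2 to 1,000 ng/ml) and converted to nM. Each subject's profile was fit to a biexponential model (weighting 1/(predicted concentration)², Gauss-Newton minimization), with α-phase onset set by inspection. Phase t1/2 = ln(2)/α or β. Median differences were estimated by Hodges-Lehman with 90% CI.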

Data set [3] in a line: Primary phase half life in HIV-negative human at 400 mg, po administered as single dose followed by 4 days wash out period followed by ritonavir dosing at 100 mg, po bid for 16 days coadministered with compound at 400 mg, po on day 14. The following applies: in vivo, read-out: alphat1/2 (converted). In outline: as §2
Data set [4] can be described thus: Tmax in HIV-negative human at 400 mg, po administered as single dose followed by 4 days wash out period followed by […] coadministered with compound at 400 mg, po on day 14. The settings on record: in vivo.
Data set [5] is described as follows: Terminal half life in HIV-negative human at 400 mg, po administered as single dose. The following applies: in vivo, read-out: beta t1/2 (converted). In outline: as §2
Data set [6] is described as follows: Trough plasma concentration at 12 hrs in HIV-negative human at 400 mg, po administered as single dose. The following applies: read-out: Cmin. The essentials:
as §1

The nature of data set [7]: AUC (0 to infinity) in HIV-negative human at 400 mg, po administered as single dose followed by 4 days wash out period followed by efavirenz dosing at 600 mg, po bid for 14 days coadministered with compound at 400 mg, po on day 12. Further details: dose 400 mg, route oral, time infinity. The following applies: plasma, in the assay text read “po qd for 14 days” for “po bid for 14 days”. The essentials:
(§3)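 Efavirenz 600 mg orally once daily at bedtime for 14 days, with a single 400 mg oral raltegravir (double-blind vs placebo) alongside on day 12. Healthy males, all doses taken fasted. Plasma sampled at 0–72 h postdose as in the ritonavir study, but at 36 h instead of 32 h, and quantified by HPLC-MS/MS. Cmax by inspection; C12h at nominal 12 h; AUC0–∞ by linear/log trapezoidal plus extrapolation.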

A short description of data set [8]: Terminal half life in HIV-negative human at 400 mg, po administered as single dose followed by 4 days wash out period followed by ritonavir dosing at 100 mg, po bid for 16 days coadministered with compound at 400 mg, po on day 14. The settings on record: in vivo, read-out: beta t1/2 (converted). In outline:
as §2

The nature of data set [9]: Primary phase half life in HIV-negative human at 400 mg, po administered as single dose followed by 4 days wash out period followed by efavirenz dosing at 600 mg, po bid for 14 days coadministered with compound at 400 mg, po on day 12. The settings on record: in vivo, in the assay text read “po qd for 14 days” for “po bid for 14 days”, read-out: alphat1/2 (converted). The essentials:
as §2

A short description of data set [10]: Cmax in HIV-negative human at 400 mg, po administered as single dose followed by 4 days wash out period followed by […] coadministered with compound at 400 mg, po on day 14. Further details: dose 400 mg, route oral. The settings on record: in vivo.
Data set [11] can be described thus: AUC (0 to infinity) in HIV-negative human at 400 mg, po administered as single dose followed by 4 days wash out period followed by […] coadministered with compound at 400 mg, po on day 14. Further details: dose 400 mg, time infinity, route oral. The following applies: plasma.
Data set [12] in a line: Cmax in HIV-negative human at 400 mg, po administered as single dose. The settings on record: in vivo. Further details: dose 400 mg, route oral. The essentials:
as §1

The nature of data set [13]: Trough plasma concentration at 12 hrs in HIV-negative human at 400 mg, po administered as single dose followed by 4 days wash out period followed by ritonavir dosing at 100 mg, po bid […] coadministered with compound at 400 mg, po on day 14. The following applies: read-out: Cmin. The essentials:
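In healthy young males, ritonavir 100 mg twice daily for 14 days, with a single 400 mg oral raltegravir (double-blind vs placebo) given with the morning dose on day 14. All doses followed a moderate-fat meal. Cmax and Tmax by inspection at nominal times; C12h from the 12 h sample; AUC0–∞ by trapezoidal sum plus extrapolation.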

A short description of data set [14]: Trough plasma concentration at 12 hrs in HIV-negative human at 400 mg, po administered as single dose followed by 4 days wash out period followed by efavirenz dosing at 600 mg, po bid for 14 days coadministered with compound at 400 mg, po on day 12. The following applies: in the assay text read “po qd for 14 days” for “po bid for 14 days”, read-out: Cmin. The essentials:
as §3

A short description of data set [15]: Cmax in HIV-negative human at 400 mg, po administered as single dose followed by 4 days wash out period followed by efavirenz dosing at 600 mg, po bid for 14 days coadministered with compound at 400 mg, po on day 12. Details: dose 400 mg, route oral. The following applies: in vivo, in the assay text read “po qd for 14 days” for “po bid for 14 days”. The essentials:
as §3

Data set [16] can be described thus: Primary phase half life in HIV-negative human at 400 mg, po administered as single dose. The settings on record: in vivo, read-out: alphat1/2 (converted). In outline: as §2

`Cc1nnc(C(=O)NC(C)(C)c2nc(C(=O)NCc3ccc(F)cc3)c(O)c(=O)n2C)o1` [RALTEGRAVIR]: the area under the curve AUC(0-inf) in [1] turned out to be 22.9 µM·h; in [7] it was 18.1 µM·h; in data set [11], 19.3 µM·h. For the same molecule, the half-life in data set [2] was 9.1 h; in data set [3] it was 0.97 h; in data set [5] it was 10.8 h; in [8], 10 h; in data set [9], 0.95 h; in data set [16], 0.98 h. Also, the Tmax in [4] was determined as 2 h. Besides, the concentration at 12 h in [6] turned out to be 0.0771 µM; in data set [13], 0.0765 µM; in [14], 0.0625 µM. For the same molecule, the Cmax in data set [10] turned out to be 7.23 µM; in data set [12], 9.57 µM; in [15], 6.45 µM.
